# Laboratory results reported in ChEMBL document CHEMBL4002590, “Design and Synthesis of a Pan-Janus Kinase Inhibitor Clinical Candidate (PF-06263276) Suitable for Inhaled and Topical Delivery for the Treatment of Inflammatory Diseases of the Lungs and Skin” (J Med Chem, 2017).
# How the values were obtained:
# Canis familiaris = test: Toxicity in iv dosed dog for 7 days; format: organism-based, Canis lupus familiaris; details: in vivo, 168 h
# Outline: (§1)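 Exploratory 7-day intravenous toxicology studies in rat and dog; margins expressed over total plasma AUC relative to projected exposure at a 200 μg human lung dose.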
# [1] = Chemical stability in pH 8 solution at 40 degC up to 6 weeks; format: physicochemical; details: buffer, pH 8, 1008 h
# [2] = target: Acetylcholinesterase (Homo sapiens) (UniProt P22303); test: Inhibition of recombinant human acetylcholinesterase expressed in HEK-293 cells at 10 uM using acetylthiocholine substrate after 30 mins by photometry; format: cell-based
# Chain of Acetylcholinesterase (Homo sapiens) (P22303 whole entry): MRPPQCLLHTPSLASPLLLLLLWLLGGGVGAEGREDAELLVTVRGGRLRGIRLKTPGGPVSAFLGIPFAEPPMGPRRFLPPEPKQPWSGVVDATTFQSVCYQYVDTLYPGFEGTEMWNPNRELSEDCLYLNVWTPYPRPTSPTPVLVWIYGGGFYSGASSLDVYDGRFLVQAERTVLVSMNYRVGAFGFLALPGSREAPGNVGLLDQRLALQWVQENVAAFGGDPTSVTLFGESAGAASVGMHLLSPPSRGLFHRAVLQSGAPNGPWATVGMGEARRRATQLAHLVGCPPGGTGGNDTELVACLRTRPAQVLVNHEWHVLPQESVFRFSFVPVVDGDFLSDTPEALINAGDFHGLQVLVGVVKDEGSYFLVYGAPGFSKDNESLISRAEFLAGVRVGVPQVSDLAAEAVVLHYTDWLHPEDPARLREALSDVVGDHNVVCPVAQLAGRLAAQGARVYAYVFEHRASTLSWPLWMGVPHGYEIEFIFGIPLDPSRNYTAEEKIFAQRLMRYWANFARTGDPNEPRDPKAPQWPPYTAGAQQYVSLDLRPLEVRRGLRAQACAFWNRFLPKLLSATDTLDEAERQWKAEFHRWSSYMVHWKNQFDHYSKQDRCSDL
# Outline: (§2)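 Single-point screen at 10 μM within a broad panel of radioligand binding and enzyme inhibition assays covering receptors, transporters, enzymes and ion channels.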
# Rattus norvegicus [3] = organism: Rattus norvegicus; test: Displacement of [3H]batrachotoxinin from rat cerebral cortex sodium channel site-2 at 10 uM after 60 mins by scintillation counting method relative to control; outline: as §2
# [4] = Terminal half life in dog at 0.1 mg/kg, iv administered as 30 mins infusion; format: ADME, organism-based, Canis lupus familiaris; details: in vivo, read-out: beta t1/2 (converted)
# Rattus norvegicus [5] = test: Unbound clearance in rat at 0.5 mg/kg, iv; format: ADME, organism-based; details: in vivo
# [6] = Lipophilicity, logD of the compound by shake flask method; format: physicochemical; details: octanol/water
# Outline: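 log D measured by the shake flask method.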
# Salmonella typhimurium = test: Genotoxicity in Salmonella typhimurium by Ames test; format: toxicity; details: salmonella enterica subsp. enterica serovar typhimurium
# [7] = Terminal half life in iv dosed rat at 0.5 mg/kg; format: ADME, organism-based; details: in vivo, read-out: beta t1/2 (converted)
# JAK3/JAK1 (Homo sapiens) = JAK3/JAK1 (Homo sapiens) (UniProt P52333+P23458)
# [8] = target: Tyrosine-protein kinase JAK2 (Homo sapiens, UniProt O60674)
# Mus musculus = test: In vivo inhibition of JAK1/JAK2 in […] dosed Balb/c mouse assessed as inhibition of IL-6 induced STAT3 phosphorylation in lungs pretreated for 15 mins followed by IL-6 stimulation measured after 30 mins by ELISA; format: functional
# Outline: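 Intratracheal dosing in mouse, then IL-6 given i.t.; phosphorylated STAT3 quantified in lung. Percent inhibition ± 95% CI from the difference in geometric means between vehicle/IL-6 and vehicle/saline groups; N = 6.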
# [9] = target: Tyrosine-protein kinase Lck (Homo sapiens) (UniProt P06239); test: Inhibition of recombinant human Lck kinase expressed in insect Sf21 cells at 10 uM using Ulight-Poly GAT[EAY(1:1:1)]n as substrate after 10 mins by LANCE assay; outline: as §2
# Chain of Tyrosine-protein kinase Lck (Homo sapiens) (P06239 2-509 limits assumed): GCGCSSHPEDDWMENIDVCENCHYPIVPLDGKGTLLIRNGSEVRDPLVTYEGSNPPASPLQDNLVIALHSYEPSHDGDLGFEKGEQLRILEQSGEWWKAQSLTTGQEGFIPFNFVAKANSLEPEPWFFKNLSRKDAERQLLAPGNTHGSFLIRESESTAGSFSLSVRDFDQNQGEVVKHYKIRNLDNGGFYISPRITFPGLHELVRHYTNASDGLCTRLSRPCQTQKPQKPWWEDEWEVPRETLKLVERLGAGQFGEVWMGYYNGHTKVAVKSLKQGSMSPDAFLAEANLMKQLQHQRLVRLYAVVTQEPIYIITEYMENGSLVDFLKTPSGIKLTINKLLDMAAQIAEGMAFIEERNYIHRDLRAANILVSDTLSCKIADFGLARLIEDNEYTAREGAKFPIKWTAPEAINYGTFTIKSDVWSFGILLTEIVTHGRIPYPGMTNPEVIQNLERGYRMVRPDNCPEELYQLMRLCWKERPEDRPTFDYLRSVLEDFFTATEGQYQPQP
# [10] = Chemical stability in lactose using micronized sample up to 4 weeks; format: physicochemical; details: 672 h
# Outline: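 Jet-milled (micronized, ~2 μm) material blended with lactose and monitored for chemical and physical stability for up to 4 weeks.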
# [11] = Plasma protein binding in rat at 0.5 mg/kg, iv; format: ADME, organism-based; details: read-out: PPB
# Rattus norvegicus [12] = test: Toxicity in iv dosed rat for 7 days; format: organism-based; details: in vivo, 168 h; outline: as §1
# Janus Kinase (JAK) = Janus Kinase (JAK) (Homo sapiens, UniProt P52333+P23458+O60674+P29597)
# [13] = target: Non-receptor tyrosine-protein kinase TYK2 (Homo sapiens, UniProt P29597); test: Inhibition of Tyk2 (unknown origin) using peptide substrate preincubated for 60 mins followed by substrate addition and measured after 60 mins by microfluidic assay
# Chain of Non-receptor tyrosine-protein kinase TYK2 (P29597 whole entry): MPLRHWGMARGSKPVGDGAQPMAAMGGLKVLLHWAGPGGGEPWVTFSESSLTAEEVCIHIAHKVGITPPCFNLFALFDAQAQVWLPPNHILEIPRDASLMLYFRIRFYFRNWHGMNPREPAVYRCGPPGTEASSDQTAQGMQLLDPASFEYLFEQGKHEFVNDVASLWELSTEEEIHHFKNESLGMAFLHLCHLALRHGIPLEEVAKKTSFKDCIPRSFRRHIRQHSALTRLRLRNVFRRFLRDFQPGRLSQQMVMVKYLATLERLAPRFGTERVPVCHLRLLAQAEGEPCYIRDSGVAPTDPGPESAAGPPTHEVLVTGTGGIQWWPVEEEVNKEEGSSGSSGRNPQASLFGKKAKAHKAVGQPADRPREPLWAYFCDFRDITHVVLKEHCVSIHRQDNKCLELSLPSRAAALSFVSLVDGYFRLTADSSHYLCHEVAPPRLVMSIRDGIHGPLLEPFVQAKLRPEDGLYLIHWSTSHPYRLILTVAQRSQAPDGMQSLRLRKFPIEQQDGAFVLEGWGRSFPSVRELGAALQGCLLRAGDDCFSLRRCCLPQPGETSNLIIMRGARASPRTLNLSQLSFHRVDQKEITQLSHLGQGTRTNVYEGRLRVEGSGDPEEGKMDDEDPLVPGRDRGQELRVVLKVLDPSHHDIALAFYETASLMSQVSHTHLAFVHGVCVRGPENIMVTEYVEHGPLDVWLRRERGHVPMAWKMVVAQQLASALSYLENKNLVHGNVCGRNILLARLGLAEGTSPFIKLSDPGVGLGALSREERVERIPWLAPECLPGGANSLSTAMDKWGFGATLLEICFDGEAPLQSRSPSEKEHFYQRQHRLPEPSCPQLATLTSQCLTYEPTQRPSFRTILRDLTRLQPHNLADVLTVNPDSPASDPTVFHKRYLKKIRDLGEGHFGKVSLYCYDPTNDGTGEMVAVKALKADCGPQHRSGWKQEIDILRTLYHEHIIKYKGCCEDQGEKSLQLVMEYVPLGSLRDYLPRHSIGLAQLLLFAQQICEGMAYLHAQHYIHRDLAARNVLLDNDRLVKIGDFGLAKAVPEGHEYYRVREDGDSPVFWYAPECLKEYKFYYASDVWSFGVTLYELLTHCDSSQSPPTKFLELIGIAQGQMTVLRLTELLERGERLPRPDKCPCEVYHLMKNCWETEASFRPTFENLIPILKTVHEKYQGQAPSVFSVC
# Outline: (§3)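 Caliper microfluidic assay of peptide-substrate phosphorylation by the relevant JAK enzyme, run at 1 mM ATP; IC50 values are geometric means of at least three determinations.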
# [14] = target: 5-hydroxytryptamine receptor 7 (Homo sapiens) (UniProt P34969); test: Antagonist activity at recombinant human 5-HT7 receptor expressed in CHO cells assessed as inhibition of serotonin-induced cAMP accumulation at 10 uM after 30 mins by HTRF method relative to control; format: functional, cell-based
# Chain of 5-hydroxytryptamine receptor 7 (Homo sapiens) (P34969 whole entry): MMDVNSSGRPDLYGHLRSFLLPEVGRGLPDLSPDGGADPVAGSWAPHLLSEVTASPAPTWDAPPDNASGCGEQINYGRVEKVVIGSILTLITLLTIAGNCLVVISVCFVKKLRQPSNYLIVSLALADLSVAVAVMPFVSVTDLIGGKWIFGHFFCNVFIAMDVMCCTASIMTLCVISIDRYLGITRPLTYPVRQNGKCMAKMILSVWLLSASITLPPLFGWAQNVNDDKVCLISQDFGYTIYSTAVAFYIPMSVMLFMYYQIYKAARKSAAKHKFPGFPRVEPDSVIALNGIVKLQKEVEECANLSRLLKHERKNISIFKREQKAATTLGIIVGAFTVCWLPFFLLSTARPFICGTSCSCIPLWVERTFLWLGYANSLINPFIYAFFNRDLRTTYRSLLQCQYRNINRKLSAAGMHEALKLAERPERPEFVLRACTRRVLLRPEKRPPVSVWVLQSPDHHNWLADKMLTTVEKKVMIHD
# [15] = Volume of distribution at steady state in rat at 0.5 mg/kg, iv; format: ADME, organism-based; details: in vivo, read-out: Vdss
# [16] = target: T1, Tyrosine-protein kinase JAK3 (Homo sapiens, UniProt P52333); test: Inhibition of GST tagged human recombinant JAK3 catalytic domain expressed in baculovirus using peptide substrate preincubated for 60 mins followed by substrate addition and measured after 60 mins by microfluidic assay; outline: as §3
# T1 sequence (P52333 whole entry): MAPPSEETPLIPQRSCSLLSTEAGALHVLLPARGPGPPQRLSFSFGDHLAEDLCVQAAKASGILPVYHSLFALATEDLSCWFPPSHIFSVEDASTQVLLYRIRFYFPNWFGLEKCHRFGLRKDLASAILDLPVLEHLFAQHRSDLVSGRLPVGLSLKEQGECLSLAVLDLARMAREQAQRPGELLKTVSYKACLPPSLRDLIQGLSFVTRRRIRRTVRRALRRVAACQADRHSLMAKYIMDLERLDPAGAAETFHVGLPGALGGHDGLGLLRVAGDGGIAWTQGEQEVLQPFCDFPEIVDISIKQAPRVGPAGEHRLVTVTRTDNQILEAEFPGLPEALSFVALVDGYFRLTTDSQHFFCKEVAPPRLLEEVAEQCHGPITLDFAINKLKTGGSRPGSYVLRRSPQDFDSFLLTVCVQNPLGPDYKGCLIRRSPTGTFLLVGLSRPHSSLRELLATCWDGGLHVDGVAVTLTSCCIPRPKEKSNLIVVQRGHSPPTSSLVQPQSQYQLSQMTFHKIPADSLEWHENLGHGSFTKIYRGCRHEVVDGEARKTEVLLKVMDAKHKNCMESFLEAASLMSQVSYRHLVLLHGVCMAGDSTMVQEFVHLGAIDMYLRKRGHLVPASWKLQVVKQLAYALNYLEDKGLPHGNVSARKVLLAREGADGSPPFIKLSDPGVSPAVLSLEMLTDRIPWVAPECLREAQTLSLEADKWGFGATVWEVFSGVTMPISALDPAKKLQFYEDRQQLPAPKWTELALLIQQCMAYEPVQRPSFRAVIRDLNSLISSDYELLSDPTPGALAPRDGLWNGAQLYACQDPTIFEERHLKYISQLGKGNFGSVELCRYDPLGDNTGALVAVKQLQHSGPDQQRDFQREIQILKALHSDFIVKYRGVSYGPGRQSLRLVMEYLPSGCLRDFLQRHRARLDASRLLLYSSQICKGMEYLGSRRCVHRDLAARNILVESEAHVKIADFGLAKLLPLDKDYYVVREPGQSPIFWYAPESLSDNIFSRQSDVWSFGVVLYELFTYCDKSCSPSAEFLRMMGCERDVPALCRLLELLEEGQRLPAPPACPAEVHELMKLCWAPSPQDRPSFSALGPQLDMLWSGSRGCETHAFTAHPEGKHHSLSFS
# [17] = target: Vascular endothelial growth factor receptor 2 (Homo sapiens) (UniProt P35968); test: Inhibition of recombinant human KDR kinase expressed in insect Sf21 cells at 10 uM using Ulight-CAGAGAIETDKEYYTVKD as substrate after 60 mins by LANCE assay; outline: as §2
# Chain of Vascular endothelial growth factor receptor 2 (Homo sapiens) (P35968 whole entry): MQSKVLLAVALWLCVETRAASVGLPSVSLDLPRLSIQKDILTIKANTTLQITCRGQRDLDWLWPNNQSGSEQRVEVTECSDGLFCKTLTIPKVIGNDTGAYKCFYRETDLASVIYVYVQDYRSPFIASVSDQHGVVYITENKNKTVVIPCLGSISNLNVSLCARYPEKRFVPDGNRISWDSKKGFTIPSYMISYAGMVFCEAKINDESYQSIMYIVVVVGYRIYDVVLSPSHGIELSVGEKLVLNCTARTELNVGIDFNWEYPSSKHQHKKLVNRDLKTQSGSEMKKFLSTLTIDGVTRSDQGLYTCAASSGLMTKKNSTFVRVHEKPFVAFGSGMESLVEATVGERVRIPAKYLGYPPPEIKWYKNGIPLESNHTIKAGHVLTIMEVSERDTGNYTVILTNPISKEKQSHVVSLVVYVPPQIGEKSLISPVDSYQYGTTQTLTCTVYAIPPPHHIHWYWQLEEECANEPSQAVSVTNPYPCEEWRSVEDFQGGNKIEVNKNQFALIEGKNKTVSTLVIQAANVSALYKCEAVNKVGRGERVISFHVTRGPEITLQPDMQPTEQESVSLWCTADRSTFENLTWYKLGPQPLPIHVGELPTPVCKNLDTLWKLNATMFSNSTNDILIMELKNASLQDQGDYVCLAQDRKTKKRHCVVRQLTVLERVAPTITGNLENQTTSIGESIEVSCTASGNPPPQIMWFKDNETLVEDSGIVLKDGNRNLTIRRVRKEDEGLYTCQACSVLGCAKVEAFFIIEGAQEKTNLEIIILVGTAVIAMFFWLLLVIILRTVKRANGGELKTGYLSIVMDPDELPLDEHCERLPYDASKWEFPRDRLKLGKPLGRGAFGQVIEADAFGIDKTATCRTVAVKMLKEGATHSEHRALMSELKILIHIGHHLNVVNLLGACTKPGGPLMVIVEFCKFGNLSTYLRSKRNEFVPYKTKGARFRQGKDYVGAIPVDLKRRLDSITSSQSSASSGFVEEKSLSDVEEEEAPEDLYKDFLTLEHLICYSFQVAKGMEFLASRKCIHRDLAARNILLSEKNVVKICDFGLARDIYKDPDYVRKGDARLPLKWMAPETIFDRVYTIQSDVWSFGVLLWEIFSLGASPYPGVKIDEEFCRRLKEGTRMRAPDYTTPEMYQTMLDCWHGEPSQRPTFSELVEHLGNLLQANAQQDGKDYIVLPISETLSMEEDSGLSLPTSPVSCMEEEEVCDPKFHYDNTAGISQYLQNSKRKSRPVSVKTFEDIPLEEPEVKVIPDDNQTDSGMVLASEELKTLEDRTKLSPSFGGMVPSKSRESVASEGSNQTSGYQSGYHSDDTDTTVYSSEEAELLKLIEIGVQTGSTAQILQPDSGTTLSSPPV
# JAK1/TYK2 (Homo sapiens) = JAK1/TYK2 (Homo sapiens) (UniProt P23458+P29597)
smiles,measurement,setting,value
CCc1cc(O)c(F)cc1-c1ccc2c(-c3nc4c([nH]3)CCN(C(=O)c3cnc(N5CCCCC5)cn3)C4)n[nH]c2c1,Activity,Canis familiaris,Non-Toxic
same,Stability,[1],Stable
same,inhibition,[2],> 50%
same,inhibition,Rattus norvegicus [3],> 50%
same,half-life,[4],2 h
same,CL free,Rattus norvegicus [5],> 2880 L/h/kg
same,logD,[6],3.9
same,Activity,Salmonella typhimurium,Non-Toxic
same,half-life,[7],2.1 h
same,fIC50,JAK3/JAK1 (Homo sapiens),1.8 nM
same,fIC50,[8],5.2 nM
same,ED50,Mus musculus,3 µg
same,inhibition,Mus musculus,Dose-dependent effect
same,inhibition,[9],> 50%
same,Stability,[10],Stable
same,fraction unbound,[11],≤ 0.001
same,Activity,Rattus norvegicus [12],Non-Toxic
same,T1/2,Janus Kinase (JAK),> 6 h
same,IC50,[13],29.7 nM
same,inhibition,[14],> 50%
same,Vd,[15],0.8 L/kg
same,IC50,[16],59.9 nM
same,inhibition,[17],> 50%
same,fIC50,JAK1/TYK2 (Homo sapiens),4.2 nM
